STAT3 inh: inhibitors of IL-6 induced STAT3 signaling. U3A cells, IL-6 STAT3-luciferase reporter, luminescence; host cell line lacks STAT1. inhibition, % at 5.5 µM. 190,000 compounds, 0.89% hits;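 active means inhibition above the mean inhibition across all screened compounds plus 3 SD, cut at about 44% in these data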;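 further: 0% = DMSO only wells and 100% = 100 µM nifuroxazide control wells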
STAT1 blocker: reduces IFN-gamma driven STAT1 reporter signal; NIH 3T3 STAT1-luciferase reporter, luminescence; inhibition, % at 5.5 µM; 200,000 compounds, 0.35% hits;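 active means inhibition above a set limit, the mean inhibition across all tested compounds plus 3 SD, cut at about 34% in these data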;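 further: 0% = IFN-gamma with DMSO and 100% = IFN-gamma with 300 µM nifuroxazide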
STAT3 act-1: increases IL-6 driven STAT3 reporter signal | U3A cells, IL-6 STAT3-luciferase reporter, luminescence; 100% = signal with IL-6 EC80 alone | activation (% of control), % at 5.6 µM | AID 871 | 190,000 compounds, 0.91% hits;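 active means activation above the screen-wide mean of compound activation plus 3 SD, cut at about 130% in these data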;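 further: 0% = background luminescence of wells with medium and substrate only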
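Material: human U3A cells carrying STAT3-luciferase construct. Measured by: reporter luminescence signal. Timing: compound 1 h, then IL-6 6 h at 37 °C.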
zVAD death inh: L929 zVAD cell death inhibition; L929 zVAD necroptosis rescue, ATP luminescence, 24 h; with zVAD 60 µM; viability rescue, % at 10 µM; 220,000 compounds, 0.38% hits;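 active means activation, scaled between plate controls, above about 75%, limit read from the data; inactive means activation under that limit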;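 further: 0% = zVAD with DMSO and 100% = DMSO alone without zVAD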
TNF necrop inh: blocks TNF-alpha induced death of Jurkat FADD-/- cells | Jurkat FADD-/- TNF necroptosis rescue, ATP luminescence, 24 h; 0 = TNF only, 100 = no-TNF cells | activation (protection from cell death), % at 10 µM | 220,000 compounds, 0.068% hits;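 active means activation, meaning protection from cell death, of at least 50% relative to plate controls; inactive means activation below 50%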;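 further: necroptosis triggered by 40 ng/mL TNF-alpha added together with compound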
STAT3 act-2: STAT3 activation, confirmation assay. potentiation (% of control), % at 5.7 µM. shares compounds with STAT3 act-1. U3A STAT3-luciferase reporter, IL-6 potentiation, luminescence; U3A cells lack STAT1; 100 means same as IL-6 alone. 1,200 compounds, 64% hits;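 active means percent activation of the STAT3 luciferase reporter above a set limit taken from the earlier primary screen, cut at about 130% in these data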;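 further: 0% = background signal of medium plus substrate and 100% = median of IL-6 with DMSO wells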
NFkB act 2: NF-kappaB activation in STAT3 activator counter-screen; shares compounds with STAT3 act-1; human cells, NF-kappaB reporter activation; activation (% of control), % at 5.7 µM; 1,200 compounds, 11% hits; AID 1309; in the data active means activation above about 120%;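 further: reporter induced by TNF-alpha stimulation; 100% = median of stimulated DMSO wells and 0% = no signal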
STAT1 act STAT3c: STAT1 activation in STAT3 activator counter-screen; shares compounds with STAT3 act-1; activation (% of control), % at 5.7 µM; 1,200 compounds, 13% hits; NIH 3T3 STAT1-luciferase reporter, IFN-gamma, luminescence;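 active means activation above the solvent-only control well mean plus 3 SD, set per screening run, cut at about 120% in these data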;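 further: 100% = IFN-gamma with DMSO median signal so 100% means no change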
* = called active by the depositor; . = no result shown. Hits are enriched below; roughly 2.1% of the tested compounds scored in any of these assays.

SMILES	STAT3 inh	STAT1 blocker	STAT3 act-1	zVAD death inh	TNF necrop inh	STAT3 act-2	NFkB act 2	STAT1 act STAT3c
Cc1cc(NS(=O)(=O)c2ccc(NC(=O)c3oc4ccccc4c3C)cc2)no1	-53	-3	145*	1	2	129	106	102
CSc1ccc(/C=C/c2ccc3cccc(O)c3n2)cc1	15	-7	89	2	2	.	.	.
O=S(=O)(c1ccc(Br)cc1)N1CCN(c2ccc3nnc(-c4ccccc4)n3n2)CC1	-69	-1	167*	-1	-5	144*	109	101
O=C(O)c1cccc(N2C(=O)/C(=C/c3ccc(SCc4ccc(Cl)cc4)o3)SC2=S)c1	-8	-9	110	0	-11	.	.	.
COC(=O)c1[nH]c2ccccc2c1NC(=O)Oc1ccccc1	-58	3	159*	0	-3	160*	111	115
O=C(NNS(=O)(=O)c1ccc(F)cc1)c1cnn(-c2ccccc2)c1C(F)(F)F	.	.	.	1	1	.	.	.
O=[N+]([O-])c1ccc(C[n+]2cccc3ccccc32)cc1	-1	-5	102	1	1	.	.	.
O=C1C(Cl)=C(N2CCN(c3ccccc3[N+](=O)[O-])CC2)C(=O)c2ccccc21	-52	-4	145*	5	-10	135*	110	94
O=C(Nc1nnc(-c2ccccc2Cl)o1)c1nc2ccccc2s1	-60	-12	159*	1	0	140*	98	101
N#Cc1cnc(SCC(=O)c2ccccc2)nc1N	2	1	102	0	0	.	.	.
Cc1ccc(-c2cc(-c3cccs3)[nH]n2)c(O)c1	-72	-6	164*	0	-2	140*	127*	96
CN(C)c1ccc(C(C(=O)NC(C)(C)C)N(C(=O)c2csnn2)C2CC2)cc1 (centres undefined)	2	3	99	1	0	.	.	.
Cc1ccc(O)c(N=CC2=C(O)c3ccccc3C2=O)c1	-49	-25	149*	2	-16	138*	128*	105
COc1cc(CC(=O)OCC(=O)Nc2ccc(S(=O)(=O)N3CCCC3)cc2)cc(OC)c1OC	0	-1	106	1	1	.	.	.
CNC(=S)N/N=C1\C(=O)c2cccc3cccc1c23	-39	1	138*	1	-3	143*	116	111
CCC1=Nc2cc(C(=O)NCc3ccco3)ccc2Sc2ccc(C)cc21	-58	4	145*	-1	-7	120	154*	118
Cc1csc(SCC(=O)NC(=O)NC(C)(C)C)n1	2	-1	101	9	24	.	.	.
COc1ccc(C2CC3(CC(C)(C)NC(=O)N3)Oc3cc(O)ccc32)cc1 (centres undefined)	-125	-2	211*	1	-1	176*	110	119
CS(=O)(=O)N1CCCC(C(=O)Nc2ccc3c(c2)OCCO3)C1 (centres undefined)	-2	0	104	34	0	.	.	.
COC(=O)Oc1c(Br)c(=O)oc2ccccc12	1	12	102	0	-11	.	.	.
CCOC(=O)CN1C(=O)C(O)(c2c(C)[nH]c3ccccc23)c2ccccc21 (centres undefined)	-75	9	167*	0	-2	126	107	94
CC(=O)c1cccc(NC(=O)C2C3C=CC(C3)C2C(=O)O)c1 (centres undefined)	2	0	100	5	0	.	.	.
CCCc1cc(C(=O)OC)c(NC(=O)c2cc(C)on2)s1	6	-5	98	.	2	.	.	.
Cc1ccc(C(=O)/C=C/c2ccccc2[N+](=O)[O-])cc1	-36	-24	138*	0	-8	162*	121*	125*
COc1cc(OC)c(OC)cc1/C=N/N(C)c1ccccc1	26	4	84	2	0	.	.	.
SMILES	STAT3 inh	STAT1 blocker	STAT3 act-1	zVAD death inh	TNF necrop inh	STAT3 act-2	NFkB act 2	STAT1 act STAT3c
COc1ccc(-n2nc3cc(C)c(NC(=S)NC(=O)c4ccccc4C)cc3n2)cc1	12	-14	96	0	-1	.	.	.
COc1ccc(C(=O)N/N=C/c2cc3ccccc3[nH]c2=S)cc1	29	1	80	-1	-4	.	.	.
Clc1ccccc1OCc1nc(-c2ccc(Br)o2)no1	-33	-25	137*	1	10	126	110	125*
COc1cccc(CNc2nc(SC)ncc2CO)c1	6	1	99	0	0	.	.	.
CCOc1ccccc1NC(=O)Cn1nnc(C(=O)NCc2ccco2)c1N	-37	-7	138*	0	-10	108	142*	101
Oc1c(Br)cc(Br)cc1/C=N/c1nc2c(s1)CCCC2	-12	-3	114	0	-9	.	.	.
CC(OC(=O)c1cccnc1SCc1cc(=O)n2ccccc2n1)c1ccccn1 (centres undefined)	-69	-7	153*	0	-8	134*	100	99
CC(=O)N1CCc2cc(C(=O)CN3CCC(C)CC3)ccc21	5	1	103	7	0	.	.	.
Cn1c(-c2c(N)n(CCCc3ccccc3)c3nc4ccccc4nc23)nc2ccccc21	-54	7	152*	1	0	136*	97	96
COc1ccc(/C=c2\sc3nc(-c4ccccc4OC)nn3c2=O)c(OC)c1	-63	0	156*	0	-7	129	98	96
O=C(O)C1CSC2(CCN(Cc3ccccc3)CC2)N1 (centres undefined)	7	6	97	0	0	.	.	.
Cc1nn(-c2ccccc2)c2nc(N)c(C#N)c(-c3ccc(F)cc3)c12	10	0	94	1	0	.	.	.
Oc1cccc2ccc(/C=C/c3cccs3)nc12	-53	0	148*	-2	-6	189*	121*	102
CSc1sc(C(=O)Nc2ccc(F)cc2F)c2c1C=CCC2	.	.	.	0	-1	.	.	.
OC1(c2ccccc2)c2ccccc2-c2ncccc21 (centres undefined)	-41	-4	137*	1	-1	134*	98	100
C/C(N)=C(/C#N)C(=O)CSc1nnc(COc2ccccc2Cl)o1	-39	2	139*	0	-1	134*	118	106
Nc1nc(-c2ccc(Cl)cc2)nn1C(=O)c1cccs1	-48	7	146*	7	1	145*	103	91

Screening results from PubChem.
